CXCR6 inh: inhibitors of human CXCR6 receptor | O00574 | CHO-K1 PathHunter CXCR6 beta-arrestin, luminescence | inhibition, % at 20 µM | 360,000 tested, 0.36% active; in the data active = inhibition above about 34%, passing the limit was not always enough;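 note: antagonist mode with CXCL16 agonist at 10 nM final; 0% = 10 nM CXCL16 with DMSO and 100% = unstimulated wells without agonist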
EBI2 block: blocks human EBI2 receptor beta-arrestin signaling | P32249 | inhibition, % at 5 µM | 360,000 tested, 0.81% active | EBI2 beta-arrestin recruitment, luminescence, 7a,25-OHC stimulated | AID 651636; in the data active = inhibition above about 38%;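 note: enzyme fragment complementation signal reports receptor beta-arrestin coupling in cells; 0% = agonist plus DMSO wells and 100% = wells without agonist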
APJ agonist: agonists of human APJ apelin receptor; CHO-K1 APJ PathHunter beta-arrestin, luminescence; 0% DMSO wells, 100% apelin; P35414; AID 2520; activation, % at 20 µM; 330,000 tested, 0.11% active;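 active = activation more than six SD over the plate average, tested at 20 µM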;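 note: 0% = DMSO alone and 100% = apelin-13 at 10 nM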
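assay system = CHO-K1 APJ beta-arrestin complementation cell line | input = cell density 1000 per well | dosing = compound 20 µM once, DMSO 1% | timing = compound 90 min 25 °C, reagent 1 h | measured by = luminescence from split beta-galactosidase complementation, Galacton Star/Emerald II substrate | read-out basis = APJ agonist activity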
APJ antag: blocks the human apelin receptor APJ | P35414 | CHO-K1 APJ beta-arrestin complementation, luminescence | inhibition, % at 20 µM | 330,000 tested, 0.32% active | AID 2521;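 active = inhibition above about 40% at 20 µM, limit read from the data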;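 note: cells challenged with 10 nM apelin-13 agonist together with compound; plate controls were apelin-13 plus DMSO wells for no effect and DMSO wells lacking apelin-13 for full effect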
CCR6 antag: CCR6 (human) receptor antagonism. P51684. CHO-K1 CCR6 PathHunter beta-arrestin, luminescence, CCL20-stimulated. inhibition, % at 20 µM. 340,000 tested, 0.49% active. AID 493098;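 active = compounds whose inhibition of the agonist-driven luminescence signal at 20 µM reaches about 50%, limit read from the data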;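 note: cells stimulated with CCL20 at 14 nM final; plate controls were DMSO with CCL20 for no effect and DMSO without agonist for full effect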
Target sequence (P51684 whole entry, looked up): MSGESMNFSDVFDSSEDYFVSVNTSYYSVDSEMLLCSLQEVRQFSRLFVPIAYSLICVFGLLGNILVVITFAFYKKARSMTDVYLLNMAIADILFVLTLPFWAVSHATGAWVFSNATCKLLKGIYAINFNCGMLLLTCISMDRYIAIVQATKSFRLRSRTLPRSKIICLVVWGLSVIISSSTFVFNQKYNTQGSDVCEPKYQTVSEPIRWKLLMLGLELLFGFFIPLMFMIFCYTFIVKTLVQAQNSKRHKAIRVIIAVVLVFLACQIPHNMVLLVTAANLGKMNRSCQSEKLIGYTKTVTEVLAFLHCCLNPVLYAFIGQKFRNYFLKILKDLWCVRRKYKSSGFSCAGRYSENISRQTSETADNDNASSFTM
* hit, by the source's call; / = not tested or not shown. An excerpt weighted towards active compounds, which were near 1.5% of everything screened.

SMILES	CXCR6 inh	EBI2 block	APJ agonist	APJ antag	CCR6 antag
O=C(Cc1ccc(Cl)cc1)NN1C(=O)c2ccccc2C1=O	-8	-1	2	13	5
C=CS(=O)(=O)c1c2cc(OC)ccc2nc2ccc(OC)cc12	48*	0	/	/	78*
Cc1nc(NNC(=O)c2ccc([N+](=O)[O-])cc2)cc(-c2ccccc2)n1	29	2	0	-9	58*
COc1ccc(OC)c(C(=O)COC(=O)c2cccnc2SC)c1	-11	16	1	24	22
CC[C@H]1c2[nH]c3ccccc3c2C[C@H]2C(=O)N(c3ccc(F)cc3)C(=O)N21	-8	48*	3	-12	-1
CCn1c(O)c(N=Nc2ccc3ccccc3n2)c2ccccc21	4	29	-2	13	13
Cc1ccc(C)c(N2CCN(C(=O)c3cc4ccccn4n3)CC2)c1	4	58*	1	5	8
CCc1nc2c(OCc3ccc4c(c3)OCO4)cccn2c1N(C=O)Cc1ccccc1	-2	12	/	/	/
CCOC(=O)C1CCCN(C(=O)Cn2sc3nc(C)cc(C)c3c2=O)C1 (stereo unspecified)	2	0	1	-3	67*
CC(=O)c1cccc(NC(=O)/C(=C/c2ccncc2)NC(=O)c2ccccc2)c1	-6	-3	1	-6	10
O=[N+]([O-])c1cccc(/C=N/Nc2nc(C(Cl)(Cl)Cl)nc3ccccc23)c1	-5	-2	15*	-41	-4
Cc1ccc(OCCn2c(NC(=O)c3ccco3)nc3ccccc32)cc1	39*	0	-1	13	29
O=C(c1ccc(Cl)cc1)C1CCN(C(=O)c2ccccc2)CC1	-3	21	0	-10	3
COc1ccc2nc(Cl)cc(Cl)c2c1	9	2	-4	4	-5
Cc1ccccc1C1=C/C(=C(\SS/C(C(=O)c2ccc(OCC(=O)O)c(Cl)c2Cl)=C2\C=C(c3ccccc3C)SS2)C(=O)c2ccc(OCC(=O)O)c(Cl)c2Cl)SS1	29	13	/	/	62*
CN1CCc2nc(SCc3ccc(Cl)cc3)c(C#N)c(-c3cccs3)c2C1	/	/	-1	27	74*
CCCCC(=O)N(C)c1c(C)nc2ccc(C(=O)N3CCN(c4ccccc4)CC3)cn12	-6	-3	/	/	/
Cc1nn(CC#N)c(=O)n1-c1cccc(F)c1	-6	-4	0	5	4
COc1ccc(-n2cnc3c(N)nc(N)nc32)cc1	5	3	/	/	17
NS(=O)(=O)c1ccc(N/N=C/c2cn(-c3ccccc3)nc2-c2cccs2)c([N+](=O)[O-])c1	25	21	1	4	27
C=CCn1c(Sc2ncc([N+](=O)[O-])s2)n[nH]c1=O	42*	6	11	31	56*
CCn1cc(C=C2C(=O)c3ccccc3C2=O)c2ccccc21	7	3	/	/	51*
Cc1nn(Cc2c(F)c(F)c(F)c(F)c2F)c(C)c1NC(=O)c1ccc(COc2cc(Cl)ccc2Cl)cc1	0	51*	-4	4	-12
Oc1ccc(N=Nc2ccc3c(c2)OCCO3)c(O)c1	25	6	-4	12	39
O=C(CSCc1ccc(Cl)cc1)Nc1ccc(-c2nnc(-c3ccccc3)o2)cc1	-17	-19	1	45*	-14
SMILES	CXCR6 inh	EBI2 block	APJ agonist	APJ antag	CCR6 antag
COc1ccc(CN2C(=O)c3ccccc3C2c2nnnn2-c2ccc3c(c2)OCCO3)cc1OC (stereo unspecified)	-2	-6	/	/	/
Cc1ccccc1Nc1nnc(SCC2CCCCO2)s1 (stereo unspecified)	-3	-3	-1	-3	7
CC(=NNc1nc2ccccc2o1)c1ncccn1	-7	55*	/	/	1
Oc1ccc(Cl)cc1CNc1ccc(Br)cn1	-7	41*	-1	-9	14
CCOC(=O)c1cnc(-n2nc(C)cc2C)nc1NC(C)c1ccccc1 (stereo unspecified)	29	51*	-6	25	41
Cc1ccc(-n2nc(C)c3c(C)c(CCC(=O)Nc4ccc(CN5CCCC5)cc4)c(C)nc32)cc1	-10	14	0	-4	52*
N#C/C(=C\c1ccc(-c2ccc(F)cc2)o1)C(=O)Nc1nc(-c2cccs2)cs1	26	19	-7	30	55*
Cc1cc(C)c(C#N)c(SCC(O)CS(=O)(=O)Cc2ccccc2)n1 (stereo unspecified)	-4	5	0	2	-6
CC(=O)N1CCN(C(=O)COc2ccc3oc4c(c3c2)CCCC4)CC1	-3	5	-2	17	4
CCCCNc1c(-c2ccc(-c3ccc(OC)cc3)c(OC)c2)nc2ccccn12	0	54*	6	4	-18
CCC(C)/C(C)=N/NC(=O)c1cn(-c2ccccc2)nc1-c1ccccc1 (stereo unspecified)	-14	-11	-3	-1	17
COc1ccc(C2=C(N)c3ccccc3C2=O)cc1	8	-4	0	12	19
CCOC(=O)Cc1csc(Nc2c(C)n(C)n(-c3ccccc3)c2=O)n1	9	-9	1	11	69*
O=C(Nc1ccc(F)cc1)c1nc2c(nnn2Cc2cccc3ccccc23)c(=O)[nH]1	9	4	-1	6	9
CC(=O)c1ccc(N=Nc2c(C)[nH]n(-c3ccccc3)c2=O)cc1	40*	-6	-6	36	49
CC1(C)c2[nH]c3ccccc3c2C[C@@H]2C(=O)N(Cc3ccc(F)cc3)C(=O)N21	-7	-5	9	-51	-13
COC1=C(OC)C(=O)C(Sc2ccc3ccccc3c2)=CC1=O	72*	-1	/	/	/
O=C1CCC/C=C\C[C@@H](CC(=O)N(CCO)Cc2ccccc2)C(=O)N[C@H](c2ccccc2)CO1	-1	-11	-4	1	11
COc1ccc(C(=O)/C=C/c2cc(OC)c(O)c(OC)c2)c(F)c1	21	11	-1	-4	51*
CCSC1=NC(C)(C)C=C(/C=C/c2ccc(Cl)cc2Cl)N1	20	13	-8	12	66*
Cc1cc(C(=O)N2CCN(C(c3ccccc3)c3ccccc3)CC2)no1	1	8	2	-2	5
COc1ccc(NC(=O)/C(Cl)=C(/Cl)S(=O)(=O)Cc2ccc(C)cc2)cn1	48*	70*	/	/	57*
Cc1ccc(CC2(C)C(=O)Nc3c(Cl)ccc(Cl)c32)cc1 (stereo unspecified)	-1	-3	/	/	/
Cc1ccc(N2C(=O)c3ccc(C(=O)N4CCOCC4)cc3C2=O)cc1C	-4	0	-2	-10	12
COc1ccc(OC)c(S(=O)(=O)N2CCN(c3ccccc3)CC2)c1	6	-6	-4	23	6
COc1cc2cc(C(=O)N3CCN(Cc4ccc5c(c4)OCO5)CC3)[nH]c2cc1OC	4	13	2	-7	10
O=C(COc1ccc(F)cc1Br)N1CCN(S(=O)(=O)/C=C/c2ccccc2)CC1	-11	38	-5	0	0
O=C(Nc1ccccc1)C1=C(c2ccccc2)S(=O)(=O)CCS1(=O)=O	38	31	/	/	51*
